Assays:
[1] = tested on: A549 lung tumor cells; assay: Growth of A549 lung tumor cells; assay type: cell-based; details: up to 1 µM, 6 days in culture, relative to DMSO control
Summary of the method: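 Subconfluent A549 cells were trypsinized, counted and plated at 1000 per well in 24-well plates, then left to attach overnight. Triplicate wells received test compound or matched DMSO (≤0.2% final). Confluence was imaged every 2 h for 6 days, with images checked to exclude morphology effects. Change in confluence was expressed relative to DMSO and plotted against concentration. IC50 was solved by linear regression at 0.5 relative growth.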

[2] = molecular target: T1, RGS17–Gαo interaction in HEK293T cells (Homo sapiens, UniProt Q9UGC6); assay: Confocal localization of GFP full-length RGS17 cotransfected with Gαo; assay type: cell-based; details: 100 µM, 10 min
T1 sequence (Q9UGC6 1-210): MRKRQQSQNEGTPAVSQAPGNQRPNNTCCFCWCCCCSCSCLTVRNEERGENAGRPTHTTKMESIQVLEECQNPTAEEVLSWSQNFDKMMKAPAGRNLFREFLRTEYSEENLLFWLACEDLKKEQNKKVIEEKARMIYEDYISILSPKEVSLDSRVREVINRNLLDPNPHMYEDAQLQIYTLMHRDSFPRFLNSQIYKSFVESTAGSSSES
Summary of the method: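 HEK293T cells were plated at 25 000 per well on poly-D-lysine-coated glass-bottom plates and held overnight at 37 °C, 5% CO2. They were cotransfected with hGαo (pcDNA 3.1(+)) and pAcGFP-RGS17FL using Lipofectamine 2000. At 24 h the medium was replaced with serum-free, phenol-red-free DMEM. Test compound was added at 2× in that medium to give 1× final (0.07–0.8% DMSO). Live cells were imaged by confocal microscopy.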

[3] = molecular target: T2, RGS17ΔN–Gαo interaction in HEK293T cells (Homo sapiens, UniProt Q9UGC6); assay: Confocal localization of GFP-RGS17ΔN cotransfected with hGαo; assay type: cell-based; details: for delocalization of RGS17ΔN from the cell membrane, GFP signal quantification: 10 µM, longer time course; for delocalization of RGS17ΔN from the cell membrane: 100 µM
T2 sequence (Q9UGC6 61-210): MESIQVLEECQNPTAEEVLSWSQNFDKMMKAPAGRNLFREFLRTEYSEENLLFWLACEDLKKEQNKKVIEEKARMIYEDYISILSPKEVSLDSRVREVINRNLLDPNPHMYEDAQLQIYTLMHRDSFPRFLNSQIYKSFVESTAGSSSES

[4] = tested on: RGS17ΔN–Gαo interaction in HEK293T cells; assay: as above; assay type: cell-based; details: 100 µM, imaging time course
[5] = molecular target: T3, RGS17 (Homo sapiens, UniProt Q9UGC6); assay: Differential scanning fluorimetry; assay type: binding; details: DSF
T3 sequence (Q9UGC6 72-206 limits assumed): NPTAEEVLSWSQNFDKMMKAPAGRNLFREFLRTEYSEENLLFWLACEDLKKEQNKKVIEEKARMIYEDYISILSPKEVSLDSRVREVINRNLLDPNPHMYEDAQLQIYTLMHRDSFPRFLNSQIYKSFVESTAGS

[6] = tested on: TEM4-18 cells; assay: Prostate tumor cell growth, TEM4-18; assay type: cell-based; details: dose-response
[7] = tested on: CREB phosphorylation; assay: CREB phosphorylation upon stimulation with forskolin; assay type: cell-based; details: compared to DMSO-treated controls, data not shown
[8] = tested on: RWPE-1 cells; assay: Prostate cell growth, RWPE-1; assay type: cell-based; details: immortalized epithelial, normal cells
[9] = molecular target: T3, RGS17; assay: Isothermal titration calorimetry; assay type: binding; details: for change in enthalpy ΔH / entropic change TΔS / protein:ligand binding stoichiometry / ΔG binding: ITC
[10] = molecular target: T4, RGS17ΔN (1ZV4 construct) (Homo sapiens, UniProt Q9UGC6); assay: Covalent modification of RGS17 by ESI-TOFMS; assay type: binding; details: ESITOFMS, 5:1 test compound to RGS17, 72 h
T4 sequence (Q9UGC6 72-206): T3 sequence (Q9UGC6 72-206 limits assumed)
Summary of the method: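 Protein: RGS17ΔN (1ZV4 construct) at 20 µM in 25 mM HEPES, 100 mM NaCl, 5% DMSO, pH 8. Incubated at 4 °C for 72 h with or without 100 µM test compound. Dialysed 24 h at 4 °C against 25 mM NH4HCO3 and 100 µM NaCl to remove noncovalent compound, with a second dialysis for some compounds. Analysed by direct-infusion positive-mode ESI-TOF with spectral deconvolution.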

[11] = tested on: PC3E cells; assay: Prostate tumor cell growth, PC3E; assay type: cell-based; details: for inhibition of PC3E cell growth: dose-response; for sensitization of PC3E cells by overexpression of RGS17: transient transfection, data not shown
[12] = Solubility in aqueous buffer for ITC; assay type: physicochemical; details: at the high concentration needed for the ITC experiment
[13] = molecular target: Gα protein (Homo sapiens, UniProt P09471); assay: Differential scanning fluorimetry; assay type: binding; details: DSF, data not shown
Sequence of Gα protein (P09471 whole entry): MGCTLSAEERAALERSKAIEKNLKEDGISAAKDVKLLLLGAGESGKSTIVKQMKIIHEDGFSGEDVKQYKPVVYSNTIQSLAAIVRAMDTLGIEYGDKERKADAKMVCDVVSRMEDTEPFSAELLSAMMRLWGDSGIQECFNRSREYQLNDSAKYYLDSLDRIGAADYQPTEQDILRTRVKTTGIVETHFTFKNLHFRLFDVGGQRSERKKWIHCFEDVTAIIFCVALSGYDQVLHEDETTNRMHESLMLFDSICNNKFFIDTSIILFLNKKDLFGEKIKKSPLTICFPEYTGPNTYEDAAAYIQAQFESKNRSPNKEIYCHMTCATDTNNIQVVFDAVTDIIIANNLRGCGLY

| SMILES | inhibition of A549 cell growth [1] | localization of GFP full-length RGS17 [2] | delocalization of RGS17ΔN from the cell membrane, GFP signal quantification [3] | delocalization of RGS17ΔN from the cell membrane [3] | gross morphological changes indicative of cytotoxicity [4] | melting temperature (Tm) shift for RGS17 [5] | inhibition of TEM4-18 cell growth [6] | reduction of CREB phosphorylation [7] | growth arrest of RWPE-1 cells [8] | Kd [9] [µM] | change in enthalpy ΔH [9] [kcal/mol] | entropic change TΔS [9] [kcal/mol] | protein:ligand binding stoichiometry [9] | ΔG binding [9] [kcal/mol] | covalent adduct formation with RGS17 [10] | inhibition of PC3E cell growth [11] | sensitization of PC3E cells by overexpression of RGS17 [11] | solubility in aqueous buffer [12] | shift in Tm for the G protein [13] |
| --- | --- | --- | --- | --- | --- | --- | --- | --- | --- | --- | --- | --- | --- | --- | --- | --- | --- | --- | --- |
| C[n+]1cc2c3c(ccc2c2ccc4cc5c(cc4c21)OCO5)OCO3 [compound 1, sanguinarine] | sub-micromolar inhibition | remained at the membrane | loss of this enrichment at T = final | disrupt RGS17–Gα interaction | lack of gross morphological changes | only minor melting temperature (Tm) shifts | inhibited the growth | trended toward the proposed mechanism | caused growth arrest | 1 | -0.148 | 8.0202 | 0.82 | -8.168 | could not be detected | inhibited the growth | did not result in a sensitization |  |  |
| Cc1ccc(-n2sc(=O)n(Cc3ccc(F)cc3)c2=O)cc1 [CCG-50014, reference compound] |  |  |  | did not result in RGS17ΔN delocalization from the membrane | significant cell shrinkage |  |  |  |  |  |  |  |  |  |  |  |  |  |  |
| CC1=C(O)C(=O)C=C2C1=CC=C1[C@@]2(C)CC[C@@]2(C)[C@@H]3C[C@](C)(C(=O)O)CC[C@]3(C)CC[C@]12C [compound 2, celastrol] | sub-micromolar inhibition |  | loss of this enrichment at T = final | disrupt RGS17–Gα interaction | lack of gross morphological changes | only minor melting temperature (Tm) shifts | inhibited the growth |  | caused growth arrest |  |  |  |  |  | both singly and doubly adducted species | inhibited the growth | did not result in a sensitization | not soluble |  |
| O=c1c(-c2cc(O)c(O)c(O)c2)coc2cc(O)c(O)c(O)c12 [compound 4, irigenol] | did not demonstrate any level of growth inhibition |  | demonstrated the same trend | disrupt RGS17–Gα interaction | lack of gross morphological changes | only minor melting temperature (Tm) shifts |  | trended toward the proposed mechanism |  |  | -2.158 | 6.2313 | 0.33 | -8.389 | could not be detected |  |  |  |  |
| CC(C)=CCC[C@]1(C)C=Cc2c(O)c3c(c(CC=C(C)C)c2O1)O[C@]12C(=C[C@@H]4C[C@H]1C(C)(C)O[C@@]2(C/C=C(/C)C(=O)O)C4=O)C3=O [compound 3, (−)-gambogic acid] |  |  |  |  |  |  |  |  |  |  |  |  |  |  |  |  |  |  | drastic negative shift |
